Experimental findings from PubChem BioAssay AID617 (SRMLSC, 2007) are described below.

This assay deals with E. coli BW25113 ΔtolC growth inhibition, OD615. The assay is described as follows: E. coli ΔtolC antibacterial growth inhibition – strain BW25113 ΔtolC::kan, dose response (AID 617). The essentials:
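system = E. coli BW25113 tolC deletion strain (ΔtolC::kan), whole bacterial cells | technique = optical density (absorbance) at 615 nm | dosing = compounds in serially diluted dose-response series | times = bacterial growth with compound for 20 h, 37 °C | evaluation = growth-inhibition IC50 from four-parameter logistic curve, bounds set to 0% and 100%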
In the case of `Cc1nnc(SC(=O)N2c3ccccc3Sc3ccccc32)s1`, the IC50 – broadly, the point on the concentration scale where inhibition reaches its midpoint – was 14.6 µM.

For the compound `Cc1ccc(S(=O)(=O)Cn2nnnc2CN2CCCC3(CCCCC3)C2)cc1`, the IC50 was 11.3 µM.

Regarding `COc1ccccc1-c1cc(C(=O)NCc2ccccc2)no1`, the IC50 was 17.1 µM.

Take `CCOC(=O)c1ccc(-n2[nH]c(-c3ccccc3)cc2=O)cc1`: the half-maximal inhibitory concentration (IC50) was 8.26 µM.

In the case of `CCOc1ccc(C(=O)C2CCN(CC(=O)Nc3ccccc3N3CCOCC3)CC2)cc1`, the IC50 was 15.6 µM.

For the compound `Cc1ccc(-n2c(=O)[nH]cc(C(=O)Nc3ccc4c(c3)OCCO4)c2=O)cc1C`, the IC50 is 26.9 µM.

`COC(=O)c1sc(N2C(=O)C(O)=C(C(=O)c3ccc(C)o3)C2c2ccc(F)cc2)nc1C` (centres undefined): the IC50 was 15.6 µM.

As for `CCOC(=O)c1cccc2c1-c1ccccc1/C2=N/O`, the IC50 is 97.1 µM.

Turning to `CN(Cc1ccccc1)c1ncnc2c1cnn2-c1ccccc1`, the IC50 was 12.7 µM.

For the compound `OC(COc1ccc(Cl)c2ccccc12)CN1CCN(c2ccccn2)CC1` (centres undefined), the IC50 was 11.6 µM.

As for `Cc1n[nH]c(C)c1S(=O)(=O)N(CC(=O)Nc1ccc2c(c1)OCCO2)c1ccc(C(C)C)cc1`, the IC50 was 19.3 µM.

Consider `CCOC(=O)c1cc2cc(-c3c(C(=O)OCC)oc4cc(O)cc(O)c4c3=O)ccc2o1`, for which the IC50 is 7.59 µM.

For the compound `O=C(NCc1ccco1)c1cnn2c1NC(c1ccc(Br)cc1)CC2C(F)(F)F` (centres undefined), the IC50 is 12.8 µM.

In the case of `O=C(Nc1ccc(C(F)(F)F)cc1)C1CCCN1S(=O)(=O)c1cccc2cccnc12` (centres undefined), the IC50 was 22.6 µM.

For `CC(Nc1ccc(Br)cn1)c1cc(Cl)ccc1O` (centres undefined), the IC50 was 5.61 µM.

`CCCN(CCC)C(=O)CSc1nc2ccccc2c(=O)n1C1CCCC1`: the IC50 is 14.2 µM.

Take `Cc1cccc(-c2noc(CN(C(=O)c3ccc(Br)o3)C(C)C)n2)c1`: the IC50 was 11.8 µM.

Regarding `COc1ccc(NC(=O)N(C2CCCCC2)C(C)c2ccco2)c(OC)c1` (centres undefined), the IC50 was 15 µM.

With `O=c1c2c(nc3n1CCCCC3)-c1ccccc1CC21CCCC1`, the IC50 was 14.1 µM.

As for `Cn1c(CSc2nc3ccccc3s2)nc2ccccc21`, the IC50 was 22.4 µM.

As for `COc1ccc(CCNC(=O)c2cc3sc(Cl)cc3n2C)cc1OC`, the IC50 was 30.8 µM.

In the case of `c1ccc(-c2oc3ncnc(NCCN4CCOCC4)c3c2-c2ccccc2)cc1`, the IC50 was 11.8 µM.

On to `CCOc1ccccc1NC(=O)c1cc(CC(C)C)oc1C`, for which the IC50 is 21.8 µM.

With `CC1(C)Cc2c(sc3c2c(=N)n(Cc2ccco2)c(=O)n3Cc2ccc(Cl)cc2)CO1`, the IC50 was 13.3 µM.

For `CCCCCn1c(SCCC(C)C)nc2c1c(=O)[nH]c(=O)n2C`, the IC50 was 38 µM.

Take `Cc1cccc(-n2ncc3c(NCc4ccc5c(c4)OCO5)ncnc32)c1`: the IC50 is 8.94 µM.

As for `COc1ccc(-n2c(Cc3cccn3C)nnc2SCC(=O)Nc2ccc(C)c(Cl)c2)cc1`, the IC50 was 14.4 µM.

As for `Cc1cccc(C(C)(C)C)c1OCCn1ccnc1`, the IC50 is 11.8 µM.

On to `Cc1ccc2cc(CN(Cc3ccc(F)cc3)Cc3nnnn3C3CCCC3)c(=O)[nH]c2c1`, for which the IC50 is 12.8 µM.

`C=C(C)COc1ccc(-c2n[nH]c(C)c2-c2ccccc2OC)c(O)c1`: the IC50 was 13.6 µM.

Regarding `Cc1cccc(N(C)C(=O)c2cc3cc4ccc(C)cc4nc3o2)c1`, the IC50 is 23.9 µM.

With `O=c1c2c(nc3c(-c4cccc5ccccc45)c[nH]n13)CCC2`, the IC50 is 7 µM.

As to `Clc1cccc(-c2nc3nc4ccccc4nc3n2Cc2ccco2)c1`, the IC50 is 15 µM.

`COc1cccc2sc(Nc3nc(-c4ccccn4)cs3)nc12`: the 50% inhibitory concentration (IC50) is 1.79 µM.

As for `Cc1cccc(OCCCCc2c(C)n[nH]c2C)c1C`, the IC50 was 1.56 µM.

On to `COc1ccc2nc(NC(=O)CSc3nnnn3C3CCCCC3)sc2c1`, for which the IC50 was 63.6 µM.

Consider `O=C(Nc1ccc(CN2CCOCC2)cc1)c1ccc(-c2ccc(Br)cc2)o1`, for which the IC50 is 30.4 µM.

As for `CCOC(=O)c1nnn(-c2nonc2-n2cccc2)c1CN1CCC(C)CC1`, the IC50 is 23.4 µM.

For the compound `CCCCN(CCCNC(=O)CN1C(=O)COc2ccccc21)c1ccccc1`, the IC50 was 38.9 µM.
